In ChEMBL document CHEMBL1124456, “Synthesis and structure-activity relationship of substituted tetrahydro- and hexahydro-1,2-benzisothiazol-3-one 1,1-dioxides and thiadiazinones: potential anxiolytic agents” (J Med Chem, 1989):

Experiments:
[1] = target: T1, 5-hydroxytryptamine receptor 1A (Rattus norvegicus, UniProt P19327); assay: In vitro ability to inhibit [3H]-8-OH-DPAT binding to 5-hydroxytryptamine 1A receptor of rat hippocampus. and the value ranges from 16 - 27; type: tissue-based
T1 sequence (P19327 whole entry): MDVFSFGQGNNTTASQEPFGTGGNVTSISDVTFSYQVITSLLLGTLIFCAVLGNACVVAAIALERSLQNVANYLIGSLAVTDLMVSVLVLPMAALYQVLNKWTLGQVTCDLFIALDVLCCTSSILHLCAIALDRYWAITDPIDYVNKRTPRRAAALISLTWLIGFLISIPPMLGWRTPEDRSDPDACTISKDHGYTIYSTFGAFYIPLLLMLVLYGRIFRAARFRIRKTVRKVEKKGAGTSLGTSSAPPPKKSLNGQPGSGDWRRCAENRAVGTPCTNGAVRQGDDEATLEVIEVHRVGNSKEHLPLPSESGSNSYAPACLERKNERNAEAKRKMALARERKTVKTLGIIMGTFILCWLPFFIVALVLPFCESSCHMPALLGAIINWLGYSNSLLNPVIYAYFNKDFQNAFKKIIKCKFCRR

Rattus norvegicus [2] = species: Rattus norvegicus; assay: Anti-psychotic activity from the ability to block discrete trial conditioned avoidance response (CAR) of rats.; type: functional
Procedure, shortened: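 Discrete-trial conditioned avoidance in male CD rats kept at about 400–450 g body weight. Dosing was ip or po, 30 min before testing, with at least five rats per dose (20 or 40 mg/kg, or a dose range). Computer recorded intertrial, avoidance and escape responses and no-response trials. Avoidance-block trials were taken as % of total trials, with control avoidance set at 100%. AB50 came from a least-squares dose-effect regression line.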

[3] = target: D(2) dopamine receptor (Rattus norvegicus) (UniProt P61169); assay: Inhibition of [3H]spiperone binding to Dopamine receptor D2 of rat limbic structures; type: tissue-based; parameters: concentration or dose not given beside the values; conditions: Limbic system, concentration not given here
D(2) dopamine receptor (Rattus norvegicus), sequence (P61169 whole entry): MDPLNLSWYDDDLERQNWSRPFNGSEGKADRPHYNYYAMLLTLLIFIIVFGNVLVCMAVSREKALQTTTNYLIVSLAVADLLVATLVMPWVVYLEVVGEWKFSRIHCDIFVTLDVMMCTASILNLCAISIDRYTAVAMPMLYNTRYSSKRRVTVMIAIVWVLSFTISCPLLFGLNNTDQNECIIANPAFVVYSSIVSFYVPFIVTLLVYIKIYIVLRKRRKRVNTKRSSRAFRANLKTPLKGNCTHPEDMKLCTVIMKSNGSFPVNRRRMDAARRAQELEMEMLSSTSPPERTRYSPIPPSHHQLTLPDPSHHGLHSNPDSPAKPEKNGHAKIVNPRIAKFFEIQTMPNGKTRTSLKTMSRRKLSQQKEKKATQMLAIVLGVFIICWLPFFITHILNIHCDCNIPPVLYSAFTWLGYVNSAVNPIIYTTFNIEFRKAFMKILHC

[4] = target: T2, 5-hydroxytryptamine receptor 1A (Rattus norvegicus) (UniProt P19327); assay: In vitro ability to inhibit [3H]-8-OH-DPAT binding to 5-hydroxytryptamine 1A receptor of rat hippocampus at 1 uM; type: tissue-based
T2 sequence (whole entry): T1 sequence (P19327 whole entry)

Rattus norvegicus [5] = assay: Compound was tested for antagonism of apomorphine-induced climbing behavior, after intraperitoneal dosing.; type: functional; conditions: ip
[6] = target: D(2) dopamine receptor (Rattus norvegicus) (UniProt P61169); assay: Inhibition of [3H]-spiperone binding to dopamine receptor D2 of rat limbic structures at 1 uM.; conditions: Limbic system
Rattus norvegicus [7] = assay: Compound was tested for antagonism of apomorphine-induced stereotyped behavior, after intraperitoneal dosing.; type: functional; conditions: ip
Procedure, shortened: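 High-dose apomorphine-induced stereotyped behavior procedure. Test agents were given ip at doses up to 60 mg/kg.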

[8] = target: D(2) dopamine receptor (Rattus norvegicus) (UniProt P61169); assay: Compound was tested in vitro at for the ability to inhibit [3H]spiperone binding to Dopamine receptor D2 of rat limbic structures at 3 uM; type: tissue-based; conditions: Limbic system
[9] = target: T2, 5-hydroxytryptamine receptor 1A (Rattus norvegicus); assay: In vitro ability to inhibit [3H]8-OH-DPAT binding to 5-hydroxytryptamine 1A receptor of rat hippocampus at 1 uM; type: tissue-based
[10] = target: D(2) dopamine receptor (Rattus norvegicus) (UniProt P61169); assay: In vitro ability to inhibit [3H]spiperone binding to Dopamine receptor D2 of rat limbic structures at 10 uM; type: tissue-based; conditions: Limbic system
[11] = target: T2, 5-hydroxytryptamine receptor 1A (Rattus norvegicus); assay: In vitro ability to inhibit [3H]-8-OH-DPAT binding to 5-hydroxytryptamine 1A receptor of rat hippocampus.; type: tissue-based; conditions: concentration not given here

| Compound | inhibition [3] [%] | AB50 (Rattus norvegicus [2]) [mg/kg] | other results |
| --- | --- | --- | --- |
| CC1=C(C)CC2C(C1)C(=O)N(CCCCN1CCN(c3ncccn3)CC1)S2(=O)=O.Cl.Cl (centres undefined) | 21 | 40 |  |
| Cl.Cl.O=C1C2C3C=CC(CC3)C2S(=O)(=O)N1CCCCN1CCN(c2ncccn2)CC1 (centres undefined) |  | 40 |  |
| Cl.O=C1c2cscc2S(=O)(=O)N1CCCCN1CCN(c2cncc(Cl)n2)CC1 |  | >40 |  |
| Cl.Cl.O=C1C2C3CCC(O3)C2S(=O)(=O)N1CCCCN1CCN(c2ncccn2)CC1 (centres undefined) |  | >40 | ED50 (Rattus norvegicus [5]): 16 mg/kg; inhibition [6]: 0%; ED50 (Rattus norvegicus [7]): 34 mg/kg |
| Cl.O=C1c2cscc2S(=O)(=O)N1CCCCN1CCN(c2nccnc2Cl)CC1 |  | >40 |  |
| Cl.O=C1C2C3C=CC(CC3)C2S(=O)(=O)N1CCCCN1CCN(c2cncc(Cl)n2)CC1 (centres undefined) |  | 40 | inhibition [8]: 57% |
| Cl.Cl.Cl.O=C1C2C3C=CC(C3)C2S(=O)(=O)N1CCCCN1CCN(c2cncc(Cl)n2)CC1 (centres undefined) | 1 | 40 |  |
| Cl.O=C1[C@H]2C3CCC(O3)[C@H]2S(=O)(=O)N1CCCCc1ccncc1 (some centres undefined) |  | 40 | inhibition [6]: 3%; inhibition [9]: 0% |
| CC1=C(C)CC2C(C1)C(=O)N(CCCCN1CCN(c3cncc(Cl)n3)CC1)S2(=O)=O.Cl.Cl.Cl (centres undefined) |  | 40 | inhibition [10]: 66% |
| Cl.O=C1c2ccccc2S(=O)(=O)N1CCCCN1CCN(c2nccnc2Cl)CC1 |  | 40 |  |
| Cl.Cn1nnnc1N1CCN(CCCCN2C(=O)c3ccccc3S2(=O)=O)CC1 |  | 40 | inhibition [6]: 14%; inhibition [11]: 52% |
| Cl.Cl.O=C1N(CCCCN2CCN(c3ncccn3)CC2)S(=O)(=O)NC12CCCCC2 |  | 40 |  |
| Cl.Cl.O=c1c2ccccc2[s+]([O-])n1CCCCN1CCN(c2ncccn2)CC1 (centres undefined) |  | 40 | inhibition [6]: 3%; inhibition [9]: 43% |
| Cl.O=C1C2C3C=CC(CC3)C2S(=O)(=O)N1CCCCc1ccncc1 (centres undefined) | 0 | >40 | inhibition [9]: 35% |
| Cl.O=C1C2C3C=CC(C3)C2S(=O)(=O)N1CCCCc1ccncc1 (centres undefined) | 1 | 40 |  |

More lines, main results first:

| inhibition [3] [%] | Compound | AB50 (Rattus norvegicus [2]) [mg/kg] | other results |
| --- | --- | --- | --- |
| 70 | Cl.O=C1C2C3CCC(C4CC43)C2S(=O)(=O)N1CCCCN1CCN(c2ncccn2)CC1 (centres undefined) | 40 | Ki [1]: 21 nM |
| 0 | Cl.O=c1c2ccccc2[s+]([O-])n1CCCCN1CCN(c2cncc(Cl)n2)CC1 (centres undefined) | 40 | inhibition [4]: 44% |
| 6 | Cl.O=C1c2ccccc2S(=O)(=O)N1CCCCN1CCN(c2cncc(Cl)n2)CC1 | 40 |  |
